Screens: PubChem BioAssay, several laboratories
Scp-1 inhibitor: Scp-1 (human) phosphatase inhibition; Q9GZU7; Recombinant Scp1, phosphopeptide, malachite green phosphate absorbance; inhibition, % at 20 µM; hit rate 0.88% among 340,000;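 active = inhibition above about 50% at 20 µM, limit read from the data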;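 also: plate controls were DMSO wells with enzyme for no effect and wells lacking enzyme for full effect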
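Test system: SCP-1 phosphatase catalytic domain, residues 76-261 | Compound dosing: One concentration, 20 µM, with 1.0% DMSO | Schedule: 45 min room-temperature reaction, 5 min colour, 30 min stabiliser | Detection: Absorbance at 630 nm | Read-out basis: % inhibition of SCP-1 phosphate liberation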
LMPTP block: blocks human LMPTP phosphatase | P24666 | recombinant LMPTP-A, OMFP fluorogenic substrate, fluorescence intensity | inhibition, % at 20 µM | hit rate 0.22% among 360,000 | AID 651560;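 active = compounds that cut the enzyme signal by at least half of the control window in the single-dose screen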;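 also: plate controls were DMSO wells with enzyme plus substrate for no effect and substrate without enzyme for full effect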
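Assay system: LMPTP-A, protein tyrosine phosphatase of low molecular weight / Medium: pH 6.0 Bis-Tris buffer with DTT and Triton X-100 / Schedule: 50 min enzyme reaction at room temperature, protected from light / Measured by: endpoint fluorescence intensity from OMFP dephosphorylation / Read-out basis: % inhibition relative to no-enzyme and uninhibited control wells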
DNMT1 inh: blocks human DNA methyltransferase DNMT1; P26358; DNMT1 molecular beacon, Hinp1I cleavage, fluorescence; inhibition (reported as % activation of signal), % at 10 µM; hit rate 0.83% among 360,000; in the data active = inhibition above about 50%
GRK2 inh: blocks RNA aptamer binding to human GRK2. P25098. bead flow cytometry, FAM-aptamer displacement from GRK2. inhibition of aptamer binding, % at 10 µM. hit rate 0.59% among 330,000;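 active = inhibition of aptamer binding above 40%, roughly 3 SD of noise, on plates passing a quality check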;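 also: median bead fluorescence of bound FAM aptamer so fluorescent compounds give negative values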
Target sequence (P25098 whole entry, looked up): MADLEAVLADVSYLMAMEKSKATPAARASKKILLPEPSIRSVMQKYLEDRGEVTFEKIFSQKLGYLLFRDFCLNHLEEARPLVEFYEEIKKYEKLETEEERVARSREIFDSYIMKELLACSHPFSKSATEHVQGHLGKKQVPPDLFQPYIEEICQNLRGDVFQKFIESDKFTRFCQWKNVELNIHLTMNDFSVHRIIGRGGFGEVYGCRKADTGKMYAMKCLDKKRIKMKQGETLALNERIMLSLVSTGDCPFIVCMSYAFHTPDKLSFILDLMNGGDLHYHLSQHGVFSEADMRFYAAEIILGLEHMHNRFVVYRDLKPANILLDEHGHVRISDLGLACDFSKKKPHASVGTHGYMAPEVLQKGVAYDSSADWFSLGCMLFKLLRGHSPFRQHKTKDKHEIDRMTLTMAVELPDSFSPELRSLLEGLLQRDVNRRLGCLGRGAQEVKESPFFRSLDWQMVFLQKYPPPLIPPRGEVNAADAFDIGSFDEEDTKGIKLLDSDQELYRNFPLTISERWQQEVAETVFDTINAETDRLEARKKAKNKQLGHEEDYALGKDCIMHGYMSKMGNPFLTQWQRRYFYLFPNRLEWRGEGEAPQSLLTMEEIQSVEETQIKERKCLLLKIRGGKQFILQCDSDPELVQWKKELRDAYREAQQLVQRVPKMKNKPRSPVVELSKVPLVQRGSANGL
SUMO1 PPI mod: modulators of human SUMO1-mediated protein-protein interactions; inhibition, % at 20 µM; SUMO1 binding to a labelled peptide, TR-FRET, 1 h; hit rate 0.33% among 360,000; P63165; in the data active = inhibition above about 37%
STEP block: blocks human striatal-enriched tyrosine phosphatase. AID 588621. hit rate 0.25% among 360,000. recombinant STEP, OMFP fluorogenic substrate, fluorescence. inhibition, % at 20 µM;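 active = inhibition at 20 µM, scaled per plate between control wells, above about 37%, limit read from the data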;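 also: 0% = DMSO with enzyme and substrate and 100% = substrate only without enzyme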
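Assay system: isolated STEP enzyme / Timing: 20 min at room temperature, dark / Doses: 20 µM, 1% DMSO / Technique: fluorescence intensity, excitation 480 nm, emission 540 nm / Reagent: fluorogenic phosphatase substrate OMFP at 25 µM final / Measure: percent inhibition scaled to no-enzyme and uninhibited-enzyme controls, plate-pattern corrected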
Scp1 confirm: confirmation of human Scp-1 phosphatase inhibitors | shares compounds with Scp-1 inhibitor | hit rate 61% among 2,500 | recombinant SCP-1 catalytic domain, phosphate release, malachite green absorbance | inhibition, % at 20 µM;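 also: plate controls were DMSO with enzyme for no effect and buffer wells lacking enzyme for full effect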
MG interference: colorimetric interference in Scp-1 counter-screen. shares compounds with Scp-1 inhibitor. Colorimetric interference counterscreen, malachite green absorbance 630 nm. apparent inhibition (interference), % at 20 µM. 2,500 tested, under 10 active. AID 540313;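 also: compounds added after enzyme reaction finished so only phosphate colour detection is probed; plate controls were DMSO wells with completed Scp-1 reaction for no effect and substrate wells lacking enzyme for full effect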
Scp-1 Tm shift: binds human Scp-1, shifting its melting temperature; shares compounds with Scp-1 inhibitor; hit rate 25% among 1,500; thermal shift relative to vanadate control, % at 40 µM; Recombinant SCP1, Sypro Orange thermal shift Tm;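 active = substances whose mean melting-temperature shift, as a percentage of the reference inhibitor's shift, reaches about 5.3%, limit read from the data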;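 also: 0% = Tm of DMSO wells and 100% = Tm with sodium orthovanadate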
Numbers without * were called inactive. Most compounds without a hit are left out; they make up all but 2.1% or so of the library.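 The calls were made as follows, unless noted: active = inhibition of at least 30% at 20 µM; inactive = the rest.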

For COc1cc(Cl)c(C)cc1NC(=O)CSc1sc2c(O)cc(=O)[nH]c2c1C#N the results were Scp-1 inhibitor 65*, LMPTP block 35, DNMT1 inh 44, GRK2 inh 33, SUMO1 PPI mod 23, STEP block 16, Scp1 confirm 76*, MG interference 0 and Scp-1 Tm shift 13*.
For Cc1ccc(C(=O)OCC(=O)Nc2ccc3c(c2)OCCO3)cc1C the results were Scp-1 inhibitor -6, LMPTP block 1, DNMT1 inh -3, SUMO1 PPI mod 0 and STEP block 0.
For O=C(CSc1nnc(Nc2ccccc2)s1)NC1CCS(=O)(=O)C1 (stereo not drawn) the results were Scp-1 inhibitor 2, LMPTP block -1, DNMT1 inh 0, GRK2 inh 0, SUMO1 PPI mod -3 and STEP block 2.
Screening CCOc1nc(Nc2ccc(OC)cc2)nc(OCC)n1 returned Scp-1 inhibitor 67*, LMPTP block 0, DNMT1 inh 3, GRK2 inh 2, SUMO1 PPI mod 1, STEP block 12, Scp1 confirm 30 and MG interference -17.
`O=C(NNC(=O)c1ccccc1Cl)c1cccs1` gave Scp-1 inhibitor 76*, LMPTP block 1, DNMT1 inh 0, GRK2 inh 0, SUMO1 PPI mod 3, STEP block 1, Scp1 confirm -21 and MG interference -16.
Screening O=C1C=C(c2ccccc2C(F)(F)F)C[C@@H](c2ccc3c(c2)OCO3)C1 returned Scp-1 inhibitor -4, LMPTP block 2, DNMT1 inh -3, GRK2 inh 0, SUMO1 PPI mod 11 and STEP block 2.
Screening C/C(=N\Nc1nncc2ccccc12)c1ccc(O)cc1 returned Scp-1 inhibitor -1, LMPTP block 1, DNMT1 inh -1, GRK2 inh 0, SUMO1 PPI mod -4 and STEP block 0.
For CCCCCCn1c(-c2ccco2)nc2oc3cc(OC)ccc3c(=O)c2c1=O the results were Scp-1 inhibitor 56*, LMPTP block 5, DNMT1 inh 49, GRK2 inh 2, SUMO1 PPI mod -7, STEP block 1, Scp1 confirm 50*, MG interference -5 and Scp-1 Tm shift 0.
Screening O=C(O)c1ccc2c(c1)C1C=CCC1C(c1ccncc1)N2 (stereo not drawn) returned Scp-1 inhibitor 9, LMPTP block -2, DNMT1 inh -1, GRK2 inh 6, SUMO1 PPI mod 1 and STEP block 1.
`COc1cc(/C=C2\CCCc3c2nc2ccccc2c3C(=O)O)cc(Br)c1O` gave Scp-1 inhibitor -8, LMPTP block -7, DNMT1 inh 0, GRK2 inh 0, SUMO1 PPI mod 0 and STEP block 3.
For COC(=O)c1cc(CNC(=O)c2ccccc2OCc2c(C)noc2C)ccc1OC the results were Scp-1 inhibitor -4, LMPTP block 0, DNMT1 inh 0, GRK2 inh 11, SUMO1 PPI mod 4 and STEP block -2.
Screening COc1ccc(S(=O)(=O)N2CCCC2)cc1C(C)C returned Scp-1 inhibitor 53*, LMPTP block 0, DNMT1 inh -1, GRK2 inh 1, SUMO1 PPI mod -3, STEP block -1, Scp1 confirm -10 and MG interference -14.
Screening O=C(Nc1cccc(NC(=O)C2CCCO2)c1)C1CCCO1 (stereo not drawn) returned Scp-1 inhibitor 56*, LMPTP block -2, DNMT1 inh 0, GRK2 inh 0, SUMO1 PPI mod 1, STEP block -2, Scp1 confirm -14 and MG interference -13.
For CN1/C(=C\C=N\O)C(C)(C)c2ccccc21 the results were Scp-1 inhibitor -4, LMPTP block -2, DNMT1 inh -9, GRK2 inh 6, SUMO1 PPI mod 3 and STEP block -2.
For CC(/C=C/c1ccco1)=N\NC(=O)CNc1cccc(C)c1 the results were Scp-1 inhibitor 1, LMPTP block 2, DNMT1 inh 1, GRK2 inh 3, SUMO1 PPI mod 5 and STEP block -4.
For Cc1c(/C(O)=C2/C(=O)C(=O)N(CCN3CCOCC3)C2c2ccco2)cnn1-c1ccccc1 (stereo not drawn) the results were Scp-1 inhibitor -4, LMPTP block 1, DNMT1 inh 0, SUMO1 PPI mod -6, STEP block 1, Scp1 confirm -13 and MG interference -7.
`COC(=O)c1cc(C(C)=O)c(C)[nH]c1=O` gave Scp-1 inhibitor 0, LMPTP block -1, DNMT1 inh 3, GRK2 inh 5, SUMO1 PPI mod -1 and STEP block -3.
For COc1ccc(/C=C2\C(=O)NCC(=O)N2C)cc1 the results were Scp-1 inhibitor 89*, LMPTP block -3, DNMT1 inh 0, GRK2 inh 0, SUMO1 PPI mod 3, STEP block -2, Scp1 confirm -13 and MG interference -15.
For Nc1ncnc2c1ncn2[C@@H]1O[C@H](CO)C[C@@H]1O the results were GRK2 inh 3.
For C=CCn1c(Cc2ccccc2)nc2c(cnn2-c2ccccc2)c1=O the results were Scp-1 inhibitor -16, LMPTP block 2, DNMT1 inh -2, GRK2 inh 0, SUMO1 PPI mod 8 and STEP block 4.
`Cc1ccc(C(=O)NN2C(=O)CSC2=S)cc1` gave Scp-1 inhibitor -6, LMPTP block -1, DNMT1 inh 7, GRK2 inh 0, SUMO1 PPI mod 4 and STEP block -2.
For COc1ccc(NC(=S)N(CCCN2CCOCC2)C(C)c2cc3ccccc3o2)cc1 (stereo not drawn) the results were Scp-1 inhibitor 64*, LMPTP block -3, DNMT1 inh -1, GRK2 inh 1, SUMO1 PPI mod -1, STEP block 3, Scp1 confirm -12 and MG interference -9.
Screening Cc1cccc(N2CCN(c3ccc(NC(=O)/C=C(/C(=O)O)c4ccccc4)cc3)CC2)c1 returned Scp-1 inhibitor 58*, LMPTP block -1, DNMT1 inh 0, GRK2 inh 1, SUMO1 PPI mod -1, STEP block 2, Scp1 confirm 72*, MG interference -10 and Scp-1 Tm shift -5.
